Results taken from ChEMBL document CHEMBL4304743, “Discovery of ( E)- N1-(3-Fluorophenyl)- N3-(3-(2-(pyridin-2-yl)vinyl)-1 H-indazol-6-yl)malonamide (CHMFL-KIT-033) as a Novel c-KIT T670I Mutant Selective Kinase Inhibitor for Gastrointestinal Stromal Tumors (GISTs)” (J Med Chem, 2019).
Activity calls are given as the source filed them. The calls are words filed in the database; no cut-off is given here.

Assays:
[1] = tested on: Mast/stem cell growth factor receptor Kit (Homo sapiens), P10721 [V559A]; experiment: Inhibition of TEL fused c-KIT V559A mutant (unknown origin) transfected in mouse BAF3 cells assessed as growth inhibition after 72 hrs by CCK8 assay; format: cell-based
Outline: (§1)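 Tel-c-KIT-transformed BaF3 lines (IL-3 independent) kept in RPMI 1640 with 10% FBS, 2% L-glutamine and pen/strep. Cells at 1.5 to 5 × 10^4 cells/mL mixed with graded compound and incubated 72 h at 37 °C, 5% CO2. Viability by CCK-8 absorbance at 450 nm, normalized to DMSO. GI50 from dose–response fit.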

[2] = tested on: Mast/stem cell growth factor receptor Kit (Homo sapiens), P10721 [V654A]; experiment: Inhibition of TEL fused c-KIT V654A mutant (unknown origin) transfected in mouse BAF3 cells assessed as growth inhibition after 72 hrs by CCK8 assay; format: cell-based; outline: as §1
[3] = tested on: Mast/stem cell growth factor receptor Kit (Homo sapiens), P10721 [D816H]; experiment: Inhibition of TEL fused c-KIT D816H mutant (unknown origin) transfected in mouse BAF3 cells assessed as growth inhibition after 72 hrs by CCK8 assay; format: cell-based; outline: as §1
[4] = molecular target: T1, Mast/stem cell growth factor receptor Kit (Homo sapiens, UniProt P10721, T670I); experiment: Inhibition of TEL fused wild type c-KIT T670I mutant (unknown origin) transfected in mouse BaF3 cells assessed as reduction in phosphorylation at Y719 residue after 2 hrs by Western blot analysis; format: cell-based
[5] = molecular target: T1, Mast/stem cell growth factor receptor Kit; experiment: Inhibition of TEL fused wild type c-KIT T670I mutant (unknown origin) transfected in mouse BaF3 cells assessed as reduction in phosphorylation at Y823 residue after 2 hrs by Western blot analysis; format: cell-based
[6] = molecular target: T2, Platelet-derived growth factor receptor alpha (Homo sapiens, UniProt P16234); experiment: Binding affinity to wild-type human partial length PDGFRA (V575 to D1002 residues) expressed in mammalian expression system assessed as enzyme remaining activity at 1 uM by Kinomescan assay relative to control
[7] = molecular target: T2, Platelet-derived growth factor receptor alpha; experiment: Inhibition of wild-type human partial length PDGFRA (V575 to D1002 residues) expressed in mammalian expression system after 1 hr by Z-LYTE assay
[8] = Antiproliferative activity against human GIST5R cells harboring c-KIT 560 to 578 deletion/T670I double mutant incubated for 72 hrs by CCK8 assay; format: functional
Outline: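 Adherent GIST cells seeded at 1.5-5 × 10^4 cells/mL and left overnight at 37 °C, 5% CO2. Medium then replaced with medium holding serial compound dilutions; 72 h incubation. Viability by CCK-8, absorbance at 450 nm, normalized to DMSO control; GI50 from dose-response fit.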

[9] = tested on: Mast/stem cell growth factor receptor Kit (Homo sapiens), P10721 [UNDEFINED MUTATION]; experiment: Inhibition of c-KIT 560 to 578 deletion/T670I double mutant in human GIST5R cells assessed as reduction in c-KIT autophosphorylation at Y719 residue at 0.1 uM to 3 uM after 1 hr by Western blot analysis; format: cell-based
Outline: (§2)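 Serial compound dilutions applied for 1 h to GIST-T1, GIST-T1-T670I (CRISPR/Cas9 T670I knock-in, clone confirmed by Sanger sequencing) or GIST-5R cells in DMEM with 10% FBS. Cells then lysed and phospho-proteins detected by standard Western blotting.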

[10] = tested on: Mast/stem cell growth factor receptor Kit (Homo sapiens), P10721 [UNDEFINED MUTATION]; experiment: Inhibition of c-KIT 560 to 578 deletion mutant in human GISTT1 cells assessed as reduction in ERK phosphorylation at T202/Y204 residue at 0.1 uM to 3 uM after 1 hr by Western blot analysis; format: cell-based; outline: as §2
[11] = tested on: Mast/stem cell growth factor receptor Kit (Homo sapiens), P10721 [UNDEFINED MUTATION]; experiment: Inhibition of c-KIT 560 to 578 deletion/T670I double mutant in human GISTT1 cells assessed as reduction in ERK phosphorylation at T202/Y204 residue at 0.1 uM to 3 uM after 1 hr by Western blot analysis; format: cell-based; outline: as §2
Homo sapiens [12] = species on record: Homo sapiens; experiment: Induction of apoptosis in human GIST5R cells harboring c-KIT 560 to 578 deletion/T670I double mutant assessed as increase in cleaved PARP level after 24 hrs by Western blot analysis; format: functional, cell-based
Outline: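 GIST cells grown in DMEM with 10% FBS, treated 24 h with serially diluted compound; apoptosis read by Western blot for PARP, with GAPDH as loading control.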

[13] = AUC (0 to infinity) in Sprague-Dawley rat at 1 mg/kg, iv measured after 2 to 720 mins by LC-tandem mass spectrometry analysis; format: ADME, organism-based; design: dose 1 mg/kg, route intravenous, time infinity; conditions: in vivo
Outline: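 Male Sprague-Dawley rats (190-210 g), fasted 12 h, randomized into two groups: 1 mg/kg i.v. or 10 mg/kg p.o., both formulated in 10% DMSO/90% of 5% glucose water. Blood sampled at 2-720 min (i.v.) or 5-720 min (p.o.). Plasma protein-precipitated with methanol, caffeine internal standard, LC-MS/MS. Noncompartmental analysis; triplicate, ±SD.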

[14] = AUC (0 to t) in mouse at 1 mg/kg, iv measured after 2 to 720 mins by LC-tandem mass spectrometry analysis; format: ADME, organism-based; conditions: in vivo
Outline: (§3)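 Mice dosed 1 mg/kg i.v. or 10 mg/kg p.o.; plasma drug levels by LC-MS/MS, parameters by noncompartmental analysis; values not from triplicate testing.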

[15] = Apparent volume of distribution in mouse at 10 mg/kg, po measured after 5 to 720 mins by LC-tandem mass spectrometry analysis; format: ADME, organism-based; conditions: in vivo; outline: as §3
[16] = MRT (0 to infinity) in mouse at 10 mg/kg, po measured after 5 to 720 mins by LC-tandem mass spectrometry analysis; format: ADME, organism-based; conditions: in vivo
Mus musculus [17] = experiment: Inhibition of ERK phosphorylation at T202/Y204 residue in tumor of human GIST5R cells xenografted in nude mouse at 100 mg/kg, po administered as single dose and measured at 2 hrs; format: functional, organism-based
Outline: (§4)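 Female nu/nu mice bearing subcutaneous GIST-5R tumors (cells in Matrigel, right flank) given one oral dose of 100 mg/kg in 0.5% methylcellulose/0.4% Tween80. Tumors collected over a 2 h time course. p-c-KIT, p-ERK and p-AKT measured alongside plasma drug levels.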

Mus musculus [18] = experiment: Inhibition of AKT phosphorylation at […] residue in tumor of human GIST5R cells xenografted in nude mouse at 100 mg/kg, po administered as single dose and measured after 2 hrs; format: functional, organism-based; outline: as §4
Mus musculus [19] = experiment: Effect on body weight in nude mouse xenografted with human GIST5R cells at 25 to 100 mg/kg, po administered […] via gavage for 28 days; format: ADME, organism-based; conditions: in vivo, 672 h
Outline: (§5)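 Female nu/nu mice (5 weeks old) given subcutaneous right-flank GIST-5R cells in Matrigel. Dosing began at tumors of 200-400 mm3; randomized, 4 mice per group. Daily oral dosing (QD) at 25, 50 or 100 mg/kg in 0.5% methylcellulose/0.4% Tween80, or vehicle alone, for 28 days. Body weight and tumor volume, (W²×L)/2, measured daily; mean±SEM.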

Homo sapiens [20] = experiment: Antitumor activity against human GIST5R cells xenografted in po dosed nude mouse assessed as reduction in tumor size administered […] via gavage for 28 days post tumor inoculation; format: functional, organism-based; outline: as §5
[21] = Antitumor activity against human GIST5R cells xenografted in nude mouse assessed as tumor weight at 50 mg/kg, po administered […] via gavage for 28 days (reference value: 0.59g); format: functional; outline: as §5

Chain of Mast/stem cell growth factor receptor Kit (Homo sapiens), P10721 [UNDEFINED MUTATION] (P10721 whole entry, looked up, stated change not applied): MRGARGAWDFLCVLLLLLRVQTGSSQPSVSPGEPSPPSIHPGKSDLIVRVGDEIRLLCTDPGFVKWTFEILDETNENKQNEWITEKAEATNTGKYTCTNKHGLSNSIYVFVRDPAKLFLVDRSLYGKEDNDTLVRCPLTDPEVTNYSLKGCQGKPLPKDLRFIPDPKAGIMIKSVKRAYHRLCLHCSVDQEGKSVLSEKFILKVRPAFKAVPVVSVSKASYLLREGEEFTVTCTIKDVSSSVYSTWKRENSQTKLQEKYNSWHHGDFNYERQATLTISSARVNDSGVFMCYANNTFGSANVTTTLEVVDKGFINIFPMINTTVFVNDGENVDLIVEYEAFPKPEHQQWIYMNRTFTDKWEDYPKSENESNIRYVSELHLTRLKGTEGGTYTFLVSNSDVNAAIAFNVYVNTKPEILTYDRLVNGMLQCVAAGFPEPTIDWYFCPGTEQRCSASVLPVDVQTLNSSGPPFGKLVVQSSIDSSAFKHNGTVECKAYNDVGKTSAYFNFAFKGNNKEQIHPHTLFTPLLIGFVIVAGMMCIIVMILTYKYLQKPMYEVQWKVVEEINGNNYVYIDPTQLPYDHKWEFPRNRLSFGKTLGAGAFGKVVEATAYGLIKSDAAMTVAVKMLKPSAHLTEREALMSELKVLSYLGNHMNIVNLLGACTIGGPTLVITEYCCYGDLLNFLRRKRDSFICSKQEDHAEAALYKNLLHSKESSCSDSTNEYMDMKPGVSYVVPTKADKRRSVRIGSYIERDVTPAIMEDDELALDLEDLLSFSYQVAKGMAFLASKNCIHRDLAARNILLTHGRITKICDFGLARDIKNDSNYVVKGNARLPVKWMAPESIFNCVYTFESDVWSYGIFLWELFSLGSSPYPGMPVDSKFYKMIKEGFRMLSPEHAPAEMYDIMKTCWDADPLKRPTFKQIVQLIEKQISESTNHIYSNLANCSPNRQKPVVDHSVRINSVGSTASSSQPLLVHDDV
T2 sequence (P16234 whole entry, the tested form may be a part): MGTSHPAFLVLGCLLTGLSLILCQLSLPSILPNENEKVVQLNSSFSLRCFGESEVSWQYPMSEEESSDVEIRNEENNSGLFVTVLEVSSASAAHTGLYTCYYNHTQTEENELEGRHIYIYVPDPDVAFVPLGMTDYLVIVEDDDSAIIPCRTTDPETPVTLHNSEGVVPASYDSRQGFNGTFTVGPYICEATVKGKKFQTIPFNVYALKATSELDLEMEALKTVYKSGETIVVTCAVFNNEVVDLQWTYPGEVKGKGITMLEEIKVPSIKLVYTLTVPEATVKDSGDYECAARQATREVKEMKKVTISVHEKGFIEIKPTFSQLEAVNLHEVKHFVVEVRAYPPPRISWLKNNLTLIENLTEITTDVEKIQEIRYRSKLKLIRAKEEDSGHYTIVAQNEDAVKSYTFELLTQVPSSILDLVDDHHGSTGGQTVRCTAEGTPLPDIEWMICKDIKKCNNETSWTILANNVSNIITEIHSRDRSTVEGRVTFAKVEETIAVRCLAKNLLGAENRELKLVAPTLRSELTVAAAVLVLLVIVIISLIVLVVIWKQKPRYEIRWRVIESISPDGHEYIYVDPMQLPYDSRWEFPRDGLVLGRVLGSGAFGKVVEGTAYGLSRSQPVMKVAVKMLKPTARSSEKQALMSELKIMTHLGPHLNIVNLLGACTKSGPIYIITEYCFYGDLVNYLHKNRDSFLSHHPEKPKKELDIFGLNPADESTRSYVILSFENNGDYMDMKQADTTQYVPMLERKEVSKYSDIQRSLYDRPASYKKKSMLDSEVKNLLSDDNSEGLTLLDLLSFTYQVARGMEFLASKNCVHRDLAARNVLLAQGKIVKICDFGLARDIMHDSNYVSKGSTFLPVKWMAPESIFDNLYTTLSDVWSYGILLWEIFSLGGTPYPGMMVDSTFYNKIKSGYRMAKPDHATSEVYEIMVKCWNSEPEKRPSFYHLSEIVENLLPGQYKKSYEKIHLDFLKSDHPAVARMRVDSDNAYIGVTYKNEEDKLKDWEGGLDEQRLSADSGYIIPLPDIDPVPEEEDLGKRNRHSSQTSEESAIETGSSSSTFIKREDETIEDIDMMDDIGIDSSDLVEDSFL
T1 sequence (P10721 26-976 T670I limits assumed): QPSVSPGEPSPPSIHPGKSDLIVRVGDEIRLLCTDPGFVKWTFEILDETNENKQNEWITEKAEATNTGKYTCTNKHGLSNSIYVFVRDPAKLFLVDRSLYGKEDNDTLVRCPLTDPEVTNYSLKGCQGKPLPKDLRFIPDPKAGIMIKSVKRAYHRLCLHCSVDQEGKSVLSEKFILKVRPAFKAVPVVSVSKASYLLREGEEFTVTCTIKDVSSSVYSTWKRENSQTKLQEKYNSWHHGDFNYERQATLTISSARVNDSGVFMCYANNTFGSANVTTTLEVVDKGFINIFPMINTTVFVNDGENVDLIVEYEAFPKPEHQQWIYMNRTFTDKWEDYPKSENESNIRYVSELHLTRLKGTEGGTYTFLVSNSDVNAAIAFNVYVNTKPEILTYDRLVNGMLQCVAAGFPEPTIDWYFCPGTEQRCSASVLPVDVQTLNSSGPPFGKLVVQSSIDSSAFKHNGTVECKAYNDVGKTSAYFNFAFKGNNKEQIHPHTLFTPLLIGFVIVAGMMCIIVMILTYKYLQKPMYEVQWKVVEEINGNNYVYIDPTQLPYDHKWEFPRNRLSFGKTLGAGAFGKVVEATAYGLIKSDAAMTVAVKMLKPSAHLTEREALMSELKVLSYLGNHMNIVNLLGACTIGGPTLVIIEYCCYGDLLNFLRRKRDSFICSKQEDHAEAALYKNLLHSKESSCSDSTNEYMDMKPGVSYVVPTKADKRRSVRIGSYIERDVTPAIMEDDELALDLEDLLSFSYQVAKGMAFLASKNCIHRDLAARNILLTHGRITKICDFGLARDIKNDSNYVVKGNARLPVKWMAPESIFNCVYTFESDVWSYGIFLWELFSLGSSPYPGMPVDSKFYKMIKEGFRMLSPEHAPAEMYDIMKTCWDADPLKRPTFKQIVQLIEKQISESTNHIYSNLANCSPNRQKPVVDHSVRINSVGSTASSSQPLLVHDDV
Chain of Mast/stem cell growth factor receptor Kit (Homo sapiens), P10721 [V559A] (P10721 whole entry V559A, the tested form may be a part): as the sequence (P10721 whole entry, looked up, stated change not applied) above, with V559A counted along it
Chain of Mast/stem cell growth factor receptor Kit (Homo sapiens), P10721 [D816H] (P10721 whole entry D816H, the tested form may be a part): as the sequence (P10721 whole entry, looked up, stated change not applied) above, with D816H counted along it
Chain of Mast/stem cell growth factor receptor Kit (Homo sapiens), P10721 [V654A] (P10721 whole entry V654A, the tested form may be a part): as the sequence (P10721 whole entry, looked up, stated change not applied) above, with V654A counted along it

O=C(CC(=O)Nc1ccc2c(/C=C/c3ccccn3)n[nH]c2c1)Nc1cccc(F)c1
GI50 [1]: 31 nM
GI50 [2]: 525 nM
GI50 [3]: 6840 nM
EC50 [4]: 750 nM
EC50 [5]: 34 nM
Activity [6]: 3.4%
IC50 [7]: 7780 nM
GI50 [8]: 475 nM
inhibition [9]: Active
inhibition [10]: Active
inhibition [11]: Active
Activity (Homo sapiens [12]): Dose-dependent effect
AUC(0-inf) [13]: 307 ng·h/mL
AUC(0-t) [14]: 898 ng·h/mL
Vz [15]: 19 L/kg
MRT inf [16]: 2.2 h
inhibition (Mus musculus [17]): Active
inhibition (Mus musculus [18]): inactive
Activity (Mus musculus [19]): Non-Toxic
inhibition (Homo sapiens [20]): Dose-dependent effect
Activity [21]: 0.25 g
